Among the data in PubChem BioAssay are GFP response vs DMSO, GFP response relative to DMSO and GFP response, % of DMSO values, retold here.

Calls of active or inactive are those of the source.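 The calls were made as follows, unless noted: active = GFP response above 150% of the DMSO level; inconclusive = fewer than 70 events counted for a yeast strain; inactive = the rest.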

Assay [1] in a line: RPL19A-GFP modulators, yeast TOR pathway, confirmation, cell-based, S. cerevisiae, flow cytometry, cherry picks, mother/daughter gates (AID 2270;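 active = GFP response below 50% of the DMSO control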). The note with it: S. cerevisiae RPL19A-GFP strain, 3 h, at 10 µM, stronger effect = lower value, 100 = same GFP as DMSO wells. In general terms: In flow cytometry, cells or beads pass a laser one at a time.
The nature of assay [2]: LAP4-GFP expression modulators in yeast, confirmation, cell-based, cherry picks, flow cytometry, mother/daughter gates (AID 2271;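 active = GFP response above 150% of the DMSO control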;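 also: ratio of sample to DMSO plate mean so 100% equals DMSO level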). The note with it: S. cerevisiae LAP4-GFP strain, 3 h, at 10 µM, stronger effect = higher value, 100 means same as DMSO control. The procedure, abridged:
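System – GFP-fusion yeast strain · Amount – 0.2 OD600 cells · Buffer or medium – SC growth medium · Dosing – single test-compound dose, 10 µM final · Schedule – 3 h treatment at 30 °C with rotation · Detection – GFP by flow cytometry · Read-out – per-gate (all, mother, daughter) GFP response vs DMSO · Benchmarks – positive rapamycin (400 ng/mL), negative DMSO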

Assay [3] can be described thus: modulators of MEP2-GFP levels in yeast, confirmation, S. cerevisiae, flow cytometry GFP, cherry picks (AID 2272;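 active = GFP response above 150% of the DMSO control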;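 also: ratio of well signal to plate DMSO mean so 100% equals DMSO level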). The note with it: S. cerevisiae MEP2-GFP strain, 3 h, at 10 µM, stronger effect = higher value.
The nature of assay [4]: AGP1-GFP expression modulators, hit retest, confirmation, cell-based, flow cytometry, S. cerevisiae, cherry picks (AID 2273).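 Also: median GFP channel fluorescence over the whole cell population gate.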 The note with it: S. cerevisiae AGP1-GFP strain, 3 h, at 10 µM.
A short description of assay [5]: modulators of CIT2-GFP expression in yeast, confirmation, S. cerevisiae, GFP fusion, cherry picks, mother/daughter gates (AID 2274). The note with it: S. cerevisiae CIT2-GFP strain, flow cytometry, 3 h, at 10 µM, stronger effect = higher value.
Where [6] appears, read: measured here: daughter cell gate.
[7] abbreviates: measured here: mother cell gate.
Setting [8] is: measured here: daughter cell gate response.
Where [9] appears, read: measured here: mother cell gate response.

As to `COc1ccccc1C(=O)N1CCN(c2cccc(Cl)c2)CC1`, the GFP response vs DMSO in assay [1] was 97.2% (inactive); in assay [1] (setting [6]), 98.9%; in assay [1] (setting [7]), 95.8%; in assay [3] it was 100% (inactive). For the same molecule, the GFP response relative to DMSO is 102% (inactive) in assay [2], 102% in assay [2] (setting [8]) and 99.3% in assay [2] (setting [9]). In addition, the GFP response, % of DMSO is 95.6% (inactive) in assay [4], 96.9% (inactive) in assay [5], 99.1% in assay [5] (setting [6]) and 95% in assay [5] (setting [7]).

In the case of `Cc1ccc(S(=O)(=O)N2CCCC2C(=O)OCc2ccco2)cc1` (stereo not drawn), the GFP response vs DMSO is 103% (inactive) in assay [1], 103% in assay [1] (setting [6]), 103% in assay [1] (setting [7]) and 107% (inactive) in assay [3]. Moreover, the GFP response relative to DMSO in assay [2] was 89% (inactive); in assay [2] (setting [8]) it was 92.5%; in assay [2] (setting [9]), 92.1%. The GFP response, % of DMSO in assay [4] is 97.6% (inactive); in assay [5], 112% (inactive); in assay [5] (setting [6]) it was 111%; in assay [5] (setting [7]) it was 112%.

For the molecule `O=C1C(Cl)=C(Nc2ccccc2O)C(=O)N1c1ccccc1`, the GFP response vs DMSO in assay [1] was 97.4% (inactive); in assay [1] (setting [6]), 98%; in assay [1] (setting [7]), 97.1%; in assay [3], 104% (inactive). The GFP response relative to DMSO was 112% (inactive) in assay [2], 108% in assay [2] (setting [8]) and 113% in assay [2] (setting [9]). In addition, the GFP response, % of DMSO is 103% (inactive) in assay [4], 99.3% (inactive) in assay [5], 100% in assay [5] (setting [6]) and 98% in assay [5] (setting [7]).

On to `Cc1ccc(Cl)cc1N1CCN(C(=O)CSc2ccsc2[N+](=O)[O-])CC1`, for which the GFP response vs DMSO was 98% (inactive) in assay [1], 97.4% in assay [1] (setting [6]), 97.8% in assay [1] (setting [7]) and 101% (inactive) in assay [3]. Moreover, the GFP response relative to DMSO in assay [2] was 97% (inactive); in assay [2] (setting [8]), 95.9%; in assay [2] (setting [9]) it was 96.2%. The GFP response, % of DMSO in assay [4] is 99.4% (inactive); in assay [5], 100% (inactive); in assay [5] (setting [6]), 99.2%; in assay [5] (setting [7]), 99.3%.

Turning to `CCN(CC)c1ccc(/C=C/c2ccc3ccc(OC)cc3[n+]2CC)cc1`, the GFP response vs DMSO in assay [1] was 102% (inactive); in assay [1] (setting [6]), 101%; in assay [1] (setting [7]) it was 101%; in assay [3], 133% (inactive). Moreover, the GFP response relative to DMSO is 117% (inactive) in assay [2], 113% in assay [2] (setting [8]) and 119% in assay [2] (setting [9]). Further, the GFP response, % of DMSO in assay [4] is 98.9% (inactive); in assay [5], 107% (inactive); in assay [5] (setting [6]), 110%; in assay [5] (setting [7]), 104%.

Take `CN1CCc2c(sc3c2C(=O)NC(c2ccc4c(c2)OCO4)N3)C1` (stereo not drawn): the GFP response vs DMSO in assay [1] was 98.4% (inactive); in assay [1] (setting [6]), 99.8%; in assay [1] (setting [7]), 98.5%; in assay [3], 106% (inactive). Besides, the GFP response relative to DMSO in assay [2] is 96.5% (inactive); in assay [2] (setting [8]) it was 95%; in assay [2] (setting [9]) it was 98.5%. The GFP response, % of DMSO in assay [4] is 102% (inactive); in assay [5], 102% (inactive); in assay [5] (setting [6]) it was 102%; in assay [5] (setting [7]), 99.1%.

Take `CS(=O)(=O)c1sc(C#N)c2c1C(=O)CC(c1ccccc1)C2` (stereo not drawn): the GFP response vs DMSO was 103% (inactive) in assay [1], 111% in assay [1] (setting [6]), 96.6% in assay [1] (setting [7]) and 116% (inactive) in assay [3]. Further, the GFP response relative to DMSO in assay [2] is 174% (active); in assay [2] (setting [8]), 168%; in assay [2] (setting [9]), 179%. The GFP response, % of DMSO was 117% (inactive) in assay [4], 105% (inactive) in assay [5], 111% in assay [5] (setting [6]) and 95.7% in assay [5] (setting [7]).

As for `Cc1cc(O)c(C(=O)/C=C/c2ccccc2O)c(=O)o1`, the GFP response vs DMSO in assay [1] was 101% (inactive); in assay [1] (setting [6]), 98.9%; in assay [1] (setting [7]), 101%; in assay [3], 105% (inactive). Moreover, the GFP response relative to DMSO in assay [2] is 119% (inactive); in assay [2] (setting [8]) it was 109%; in assay [2] (setting [9]) it was 125%. For the same molecule, the GFP response, % of DMSO in assay [4] was 90.2% (inactive); in assay [5], 89.8% (inactive); in assay [5] (setting [6]) it was 91.7%; in assay [5] (setting [7]), 86.7%.

For `O=C1CC(SCCO)C(=O)N1c1ccc(Oc2ccccc2)cc1` (stereo not drawn), the GFP response vs DMSO in assay [1] was 99.7% (inactive); in assay [1] (setting [6]), 98.7%; in assay [1] (setting [7]), 101%; in assay [3] it was 104% (inactive). The GFP response relative to DMSO in assay [2] is 103% (inactive); in assay [2] (setting [8]) it was 105%; in assay [2] (setting [9]) it was 104%. The GFP response, % of DMSO was 103% (inactive) in assay [4], 104% (inactive) in assay [5], 101% in assay [5] (setting [6]) and 106% in assay [5] (setting [7]).

Consider `Cc1n[nH]c(C)c1N1C(=O)c2cccc3c(Br)ccc(c23)C1=O`, for which the GFP response vs DMSO was 101% (inactive) in assay [1], 100% in assay [1] (setting [6]), 101% in assay [1] (setting [7]) and 104% (inactive) in assay [3]. Also, the figures for the GFP response relative to DMSO in assay [2], in assay [2] (setting [8]) and in assay [2] (setting [9]) were 98.8% (inactive), 99.3% and 98.5%, respectively. Further, the GFP response, % of DMSO in assay [4] is 92.5% (inactive); in assay [5] it was 96.4% (inactive); in assay [5] (setting [6]), 96.4%; in assay [5] (setting [7]), 94.5%.

As to `Cc1nonc1C(=O)N/N=C/c1ccc([N+](=O)[O-])o1`, the GFP response vs DMSO in assay [1] was 100% (inactive); in assay [1] (setting [6]), 101%; in assay [1] (setting [7]), 101%; in assay [3], 105% (inactive). Further, the GFP response relative to DMSO in assay [2] is 111% (inactive); in assay [2] (setting [8]) it was 109%; in assay [2] (setting [9]), 113%. The GFP response, % of DMSO in assay [4] was 106% (inactive); in assay [5], 105% (inactive); in assay [5] (setting [6]), 105%; in assay [5] (setting [7]), 104%.

Regarding `Cn1cnnc1SCC(=O)Nc1nc(-c2ccc(F)cc2)cs1`, the GFP response vs DMSO is 100% (inactive) in assay [1], 99.1% in assay [1] (setting [6]), 101% in assay [1] (setting [7]) and 103% (inactive) in assay [3]. In addition, the GFP response relative to DMSO in assay [2] was 97% (inactive); in assay [2] (setting [8]), 95.9%; in assay [2] (setting [9]) it was 97.3%. The GFP response, % of DMSO in assay [4] is 99.4% (inactive); in assay [5] it was 102% (inactive); in assay [5] (setting [6]), 103%; in assay [5] (setting [7]), 102%.

As for `C=CCNC(=O)/C(C#N)=C/c1c(N2CC(C)OC(C)C2)nc2ccccn2c1=O` (stereo not drawn), the GFP response vs DMSO is 98.8% (inactive) in assay [1], 99.5% in assay [1] (setting [6]), 98.4% in assay [1] (setting [7]) and 102% (inactive) in assay [3]. Besides, the GFP response relative to DMSO in assay [2] is 102% (inactive); in assay [2] (setting [8]), 100%; in assay [2] (setting [9]) it was 105%. The GFP response, % of DMSO was 100% (inactive) in assay [4], 96.5% (inactive) in assay [5], 98.1% in assay [5] (setting [6]) and 94.4% in assay [5] (setting [7]).
